Consider 36 compounds from ChEMBL document CHEMBL4371014, “Novel Allosteric Ligands of γ-Aminobutyric Acid Transporter 1 (GAT1) by MS Based Screening of Pseudostatic Hydrazone Libraries” (J Med Chem, 2018).

The target in experiment [1] is Sodium- and chloride-dependent GABA transporter 1 (Homo sapiens) (UniProt P30531). As to the kind of experiment: Inhibition of human GAT1 expressed in HEK293 cells assessed as reduction in [3H]GABA uptake preincubated for 25 mins followed by [3H]GABA addition and measured after 4 mins by liquid scintillation counting method. The format is cell-based.
Experiment [2] shares this target. To be noted: 100 nM.
The target is the same in experiment [3]. The settings on record: 1 uM.
The target in experiment [4] is Sodium- and chloride-dependent GABA transporter 1 (Mus musculus) (UniProt P31648). Nature of the experiment: Inhibition of NO711 binding to mouse GAT1 expressed in HEK293 cell membranes assessed as residual binding at 1 uM preincubated for 4 hrs followed by NO711 addition and measured after 40 mins by LC-ESI-MS/MS analysis relative to control. An outline of the steps: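 Single hydrazones formed in situ in the presence of mouse GAT1 from one aldehyde (1.0 µM) and hydrazine (200 µM). Formation ran 4 h, then NO711 MS marker was added for 40 min. Specifically bound NO711 was freed from the target and quantified by LC-ESI-MS/MS. Results are % remaining specific binding, means±SD of four replicates.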

Experiment [5] shares this target. Nature of the experiment: Inhibition of mouse GAT1 expressed in HEK293 cells assessed as reduction in [3H]GABA uptake at 100 uM preincubated for 25 mins followed by [3H]GABA addition and measured after 4 mins by liquid scintillation counting method relative to control. The format is cell-based.
The target in experiment [6] is T1, GABA transporter 4 (Mus musculus) (UniProt P31650).
T1 sequence (whole entry): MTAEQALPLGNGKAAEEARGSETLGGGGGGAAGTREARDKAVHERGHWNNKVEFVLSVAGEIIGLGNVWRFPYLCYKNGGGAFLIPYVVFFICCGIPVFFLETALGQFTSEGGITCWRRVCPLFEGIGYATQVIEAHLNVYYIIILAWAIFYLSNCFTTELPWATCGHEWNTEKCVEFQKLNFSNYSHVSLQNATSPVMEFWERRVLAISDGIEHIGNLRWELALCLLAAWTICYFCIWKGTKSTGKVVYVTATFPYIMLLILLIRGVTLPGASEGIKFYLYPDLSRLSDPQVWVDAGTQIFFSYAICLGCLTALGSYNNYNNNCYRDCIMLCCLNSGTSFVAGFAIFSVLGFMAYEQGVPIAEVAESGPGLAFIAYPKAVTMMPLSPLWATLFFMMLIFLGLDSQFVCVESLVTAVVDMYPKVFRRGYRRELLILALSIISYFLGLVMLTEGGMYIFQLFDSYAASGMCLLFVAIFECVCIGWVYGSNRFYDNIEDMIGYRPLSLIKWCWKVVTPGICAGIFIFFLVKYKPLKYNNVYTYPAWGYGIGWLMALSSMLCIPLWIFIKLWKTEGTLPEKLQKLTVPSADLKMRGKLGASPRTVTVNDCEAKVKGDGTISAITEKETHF
As to the kind of experiment: Inhibition of mouse GAT4 expressed in HEK293 cells assessed as reduction in [3H]GABA uptake at 100 uM preincubated for 25 mins followed by [3H]GABA addition and measured after 4 mins by liquid scintillation counting method relative to control. It is filed as cell-based.

Experiment [7] concerns the target Sodium- and chloride-dependent GABA transporter 1 (Homo sapiens) (UniProt P30531). Nature of the experiment: Non-competitive inhibition of human GAT1 expressed in COS cells assessed as reduction in [2H6]GABA uptake by measuring [2H6]GABA Bmax at 1 uM preincubated for 25 mins followed by [2H6]GABA addition and measured after 4 mins […] (reference value: 79.5 +/- 5 pmol/mg). It is filed as cell-based.

The target is the same in experiment [8]. Nature of the experiment: Non-competitive inhibition of human GAT1 expressed in COS cells assessed as reduction in [2H6]GABA uptake by measuring [2H6]GABA Bmax at 10 uM preincubated for 25 mins followed by [2H6]GABA addition and measured after 4 mins […] (reference value: 79.5 +/- 5 pmol/mg). The format is cell-based.
Experiment [9] has as its system Slc6a13 GABA transporter mGAT3 (Mus musculus). As to the kind of experiment: Inhibition of mouse GAT3 expressed in HEK293 cells assessed as reduction in [3H]GABA uptake at 100 uM preincubated for 25 mins followed by [3H]GABA addition and measured after 4 mins by liquid scintillation counting method relative to control.
Experiment [10] has as its system Betaine/GABA transporter BGT1 (Mus musculus). As to the kind of experiment: Inhibition of mouse GAT2 expressed in HEK293 cells assessed as reduction in [3H]GABA uptake at 100 uM preincubated for 25 mins followed by [3H]GABA addition and measured after 10 mins by liquid scintillation counting method relative to control.

The source made the active and inactive calls. The rule behind the calls is not given here. A value given as a limit tells only on which side of the number the result lay.

Sodium- and chloride-dependent GABA transporter 1 (Homo sapiens), sequence (P30531 whole entry, looked up): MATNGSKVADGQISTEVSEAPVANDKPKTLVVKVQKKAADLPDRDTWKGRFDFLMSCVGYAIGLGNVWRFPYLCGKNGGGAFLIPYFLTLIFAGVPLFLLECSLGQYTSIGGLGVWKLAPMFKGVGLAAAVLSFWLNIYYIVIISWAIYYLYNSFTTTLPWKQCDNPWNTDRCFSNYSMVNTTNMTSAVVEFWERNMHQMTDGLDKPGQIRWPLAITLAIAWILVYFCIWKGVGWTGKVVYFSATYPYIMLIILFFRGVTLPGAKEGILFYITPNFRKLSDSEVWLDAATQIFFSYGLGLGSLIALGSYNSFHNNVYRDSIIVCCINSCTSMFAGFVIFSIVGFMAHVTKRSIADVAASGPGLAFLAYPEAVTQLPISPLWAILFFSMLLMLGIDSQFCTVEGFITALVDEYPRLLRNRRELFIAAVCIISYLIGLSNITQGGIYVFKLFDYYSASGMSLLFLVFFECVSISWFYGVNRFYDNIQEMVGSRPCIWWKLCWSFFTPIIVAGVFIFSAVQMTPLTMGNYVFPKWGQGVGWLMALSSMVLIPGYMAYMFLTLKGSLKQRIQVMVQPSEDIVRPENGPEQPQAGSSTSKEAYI

Turning to `Cc1ccsc1C(=CCCN1CCC[C@@H](C(=O)O)C1)c1sccc1C`, in experiment [1], the inhibition result was “Active”. Further, the results for the Bmax in experiment [2] and in experiment [3] were 79.9 pmol/mg and 81 pmol/mg, respectively.
As for `O=C(O)C1=CCCN(CCON=C(c2ccccc2)c2ccccc2)C1`, the inhibition entry in experiment [1] is “Active”.
Turning to `Cc1ccsc1-c1sc(/C=N/NCC[C@H]2CNC[C@H](C(=O)O)C2)cc1C` (racemic), the Activity in experiment [4] is over 50%.
With `Cc1ccsc1-c1sc(/C=N/NC[C@H]2CNC[C@H](C(=O)O)C2)cc1C` (racemic), the Activity in experiment [4] is over 50%.
With `Cn1cnnc1Sc1ccc(/C=N/NCC[C@@H]2CNC[C@H](C(=O)O)C2)o1` (racemic), the Activity in experiment [4] was 73%.
Regarding `O=C(O)[C@H]1CNC[C@@H](CCN/N=C/c2ccc(-c3cc(C(F)(F)F)cc(C(F)(F)F)c3)o2)C1` (racemic), the Activity in experiment [4] came to 76%.
Same read-out and setting: next, `O=C(O)[C@H]1CNC[C@@H](CCN/N=C/c2ccc(-c3cc(C(F)(F)F)ccc3Cl)o2)C1` (racemic): 54%.
Still for that read-out and setting: next, `O=C(O)[C@H]1CNC[C@@H](CCN/N=C/c2ccc(-c3ccc(Br)cc3)o2)C1` (racemic): 65%.
Take `O=C(O)[C@H]1CNC[C@@H](CCN/N=C/c2ccc(-c3ccc(C(F)(F)F)cc3Cl)o2)C1` (racemic): the Activity in [4] amounted to 47%. Also, the inhibition result in experiment [1] is “Active”.
In the case of `O=C(O)[C@H]1CNC[C@@H](CCN/N=C/c2ccc(-c3ccc(Cl)cc3)o2)C1` (racemic), in experiment [4], the Activity came to 62%.
With `O=C(O)[C@H]1CNC[C@@H](CCN/N=C/c2ccc(-c3ccc(Cl)cc3Cl)o2)C1` (racemic), the Activity in experiment [4] worked out at 41%. In addition, in experiment [1], the inhibition entry is “Active”.
Take `O=C(O)[C@H]1CNC[C@@H](CCN/N=C/c2ccc(-c3ccc(Cl)cc3F)o2)C1` (racemic): the Activity in [4] was determined as 64%.
Same read-out and setting: to `O=C(O)[C@H]1CNC[C@@H](CCN/N=C/c2ccc(-c3ccc(Cl)cc3[N+](=O)[O-])o2)C1` (racemic) belongs 60%.
Still for that read-out and setting: next, `O=C(O)[C@H]1CNC[C@@H](CCN/N=C/c2ccc(-c3ccc(F)c(C(F)(F)F)c3)o2)C1` (racemic): 72%; `O=C(O)[C@H]1CNC[C@@H](CCN/N=C/c2ccc(-c3cccc(C(F)(F)F)c3)o2)C1` (racemic): 70%; `O=C(O)[C@H]1CNC[C@@H](CCN/N=C/c2ccc(-c3cccc4ccccc34)o2)C1` (racemic): 58%.
On to `O=C(O)[C@H]1CNC[C@@H](CCN/N=C/c2ccc(-c3ccccc3C(F)(F)F)o2)C1` (racemic), for which the Activity in experiment [4] worked out at 60%.
Same read-out and setting: next, `O=C(O)[C@H]1CNC[C@@H](CCN/N=C/c2ccc(-c3ccn[nH]3)o2)C1` (racemic): 72%.
Regarding `O=C(O)[C@H]1CNC[C@@H](CN/N=C/c2ccc(-c3cc(C(F)(F)F)cc(C(F)(F)F)c3)o2)C1` (racemic), the Activity in experiment [4] worked out at 32%. Further, the inhibition was 50% in experiment [5], 79% in experiment [6], 65% in experiment [9] and 84% in experiment [10]. The inhibition result in experiment [1] is “Active”. Further, the Bmax turned out to be 57.1 pmol/mg in experiment [7] and 38.9 pmol/mg in experiment [8].
In the case of `O=C(O)[C@H]1CNC[C@@H](CN/N=C/c2ccc(-c3cc(C(F)(F)F)ccc3Cl)o2)C1` (racemic), the Activity in experiment [4] came out at 38%. Besides, the figures for the inhibition in experiment [6], in [9] and in experiment [10] were 57%, 57% and 91%, respectively. In experiment [1], the inhibition entry was “Active”.
With `O=C(O)[C@H]1CNC[C@@H](CN/N=C/c2ccc(-c3ccc(C(F)(F)F)cc3Cl)o2)C1` (racemic), in experiment [4], the Activity amounted to 40%. Also, the figures for the inhibition in experiment [6], in experiment [9] and in experiment [10] were 53%, 59% and 65%, respectively. In addition, the inhibition entry in experiment [1] is “Active”.
For `O=C(O)[C@H]1CNC[C@@H](CN/N=C/c2ccc(-c3cccc4ccccc34)o2)C1` (racemic), in [4], the Activity is 16%. In addition, the inhibition result in experiment [1] is “Active”. For the same compound, the Bmax in [7] came out at 48.4 pmol/mg; in experiment [8], 28.3 pmol/mg. For the same compound, the inhibition in experiment [10] amounted to 64%.
Turning to `O=C(O)[C@H]1CNC[C@H](CCN/N=C/c2ccc(-c3ccc(C(F)(F)F)cc3Cl)o2)C1` (racemic), the Activity in [4] is over 50%.
Turning to `O=C(O)[C@H]1CNC[C@H](CCN/N=C/c2ccc(-c3ccccc3OC(F)(F)F)o2)C1` (racemic), in experiment [4], the Activity is over 50%.
Still for that read-out and setting: to `O=C(O)[C@H]1CNC[C@H](CCN/N=C/c2ccc(C#Cc3ccccc3)s2)C1` (racemic) belongs over 50%; to `O=C(O)[C@H]1CNC[C@H](CCN/N=C/c2ccccc2-n2cccc2)C1` (racemic), over 50%.
For `O=C(O)[C@H]1CNC[C@H](CCN/N=C/c2cccn2-c2ccc(C(F)(F)F)cc2)C1` (racemic), the Activity in experiment [4] is over 50%.
On to `O=C(O)[C@H]1CNC[C@H](CCN/N=C/c2csc3ccccc23)C1` (racemic), for which the Activity in [4] is over 50%.
As for `O=C(O)[C@H]1CNC[C@H](CCN/N=C/c2sccc2-n2cccc2)C1` (racemic), the Activity in [4] was over 50%.
With `O=C(O)[C@H]1CNC[C@H](CN/N=C/c2ccc(-c3ccc(C(F)(F)F)cc3Cl)o2)C1` (racemic), the Activity in experiment [4] is over 50%.
On to `O=C(O)[C@H]1CNC[C@H](CN/N=C/c2ccc(-c3ccccc3OC(F)(F)F)o2)C1` (racemic), for which the Activity in experiment [4] is over 50%.
Take `O=C(O)[C@H]1CNC[C@H](CN/N=C/c2ccc(C#Cc3ccccc3)s2)C1` (racemic): the Activity in [4] is over 50%.
`O=C(O)[C@H]1CNC[C@H](CN/N=C/c2ccccc2-n2cccc2)C1` (racemic): the Activity in experiment [4] is over 50%.
For `O=C(O)[C@H]1CNC[C@H](CN/N=C/c2cccn2-c2ccc(C(F)(F)F)cc2)C1` (racemic), the Activity in experiment [4] is over 50%.
As for `O=C(O)[C@H]1CNC[C@H](CN/N=C/c2csc3ccccc23)C1` (racemic), the Activity in experiment [4] was over 50%.
Consider `O=C(O)[C@H]1CNC[C@H](CN/N=C/c2sccc2-n2cccc2)C1` (racemic), for which the Activity in experiment [4] is over 50%.

For orientation: inhibition means the change of the read-out against control, counted positive when it falls.
